Only some compounds are listed: those with a hit (about 1.8% of all), similar ones and a draw of the others.
Bfl-1 A1 inh: inhibitors of the anti-apoptotic protein A1, read as caspase activation; MEF A1-2A-BIM cells, Caspase-Glo 3/7 luminescence, 3 h; percent of clofoctol response, vehicle zero; caspase activation, % (concentration not given with the values); hit rate 0.066% among 330,000;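 active means over half of replicate activation scores above 10%, or exactly half above 10 with the replicate mean above 10; inconclusive means replicate mean below 10 yet half the replicates above 10; inactive means over half of replicates below 10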
HDAC3 inh: human HDAC3 inhibition. recombinant HDAC3, fluorogenic peptide/trypsin coupled, fluorescence. hit rate 0.15% among 320,000. inhibition, % at 8.3 µM; in the data active means inhibition above about 26%, passing the limit was not always enough; inconclusive means no clear call, values can overlap the other calls
Target sequence (O15379 whole entry, looked up): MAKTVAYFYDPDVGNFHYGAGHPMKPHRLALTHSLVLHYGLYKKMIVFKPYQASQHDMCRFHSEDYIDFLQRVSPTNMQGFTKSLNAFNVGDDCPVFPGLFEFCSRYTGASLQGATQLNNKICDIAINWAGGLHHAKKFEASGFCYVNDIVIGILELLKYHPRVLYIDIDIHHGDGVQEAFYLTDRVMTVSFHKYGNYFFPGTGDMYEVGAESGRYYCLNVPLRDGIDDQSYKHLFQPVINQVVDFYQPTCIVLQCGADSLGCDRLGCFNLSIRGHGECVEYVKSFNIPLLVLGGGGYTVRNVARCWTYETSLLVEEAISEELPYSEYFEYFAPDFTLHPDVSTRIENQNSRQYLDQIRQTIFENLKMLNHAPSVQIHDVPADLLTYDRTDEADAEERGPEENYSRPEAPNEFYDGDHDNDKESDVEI
ATG4B inh: blocks human ATG4B protease cleavage of LC3 substrate. ATG4B cleavage of LC3-PLA2, NBD-HPC fluorescence, 1 h. Q9Y4P1. hit rate 0.51% among 340,000. inhibition, % at 8.33 µM. AID 504462; in the data active means inhibition above about 40%
AI-2 QS modul: modulators of Vibrio harveyi AI-2 quorum sensing system; Vibrio harveyi JMH597 AI-2 luminescence/OD600 ratio, 9 h; hits give low values; strain lacks LuxN and CqsS sensors; 0 = neutral-control median; activity change, % at 7.5 µM; hit rate 0.4% among 300,000; AID 2094; in the data active means activity change below about -75%, passing the limit was not always enough; inconclusive means no clear call, values can overlap the other calls;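 further: luminescence divided by OD600 gain over 9 h not by final OD600 alone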
LANA-H2B inh: blocks KSHV LANA binding to histone H2A/H2B; hit rate 0.6% among 320,000; Q9QR71; inhibition, % (concentration not given with the values); cell-free LANA-H2A/H2B peptide, fluorescence polarization; in the data active means inhibition mostly above about 10%, no sharp cut-off; inactive means mostly below about 6.7%
HKDC1 inh: blocks human hexokinase HKDC1 activity; Q2TB90; inhibition, % at 20 µM; hit rate 0.16% among 340,000; recombinant HKDC1, G6PDH/diaphorase resazurin coupled fluorescence;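 active means inhibition above about 35% when tested at 20 µM, limit read from the data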;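 further: plate controls were DMSO wells with enzyme for no effect and DMSO wells lacking enzyme for full effect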
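System: Recombinant HKDC1 hexokinase | Amount: HKDC1 at 5 µg/mL | Reagent: Glucose with 1 mM ATP | Doses: Single 20 µM dose | Incubation: Reaction time 90 min, room temperature, protected from light | Signal: Coupled resazurin fluorescence, excitation 525 nm, emission 613 nm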
* hit, by the source's call; ? = inconclusive; / = no result given.

SMILES | Bfl-1 A1 inh | HDAC3 inh | ATG4B inh | AI-2 QS modul | LANA-H2B inh | HKDC1 inh
CCOc1cc(S(=O)(=O)NC2CCCCCC2)ccc1F | 0 | 4 | -6 | 8 | 22* | 0
CC(C)C1CC(CCNCc2ccc(N(C)C)cc2)(c2ccccc2)CCO1 (stereo not given) | -1 | 0 | -5 | 20 | 7.2* | -6
CC(C(=O)N1CCCCC1)N(C)CC(=O)Nc1cccc(F)c1 (stereo not given) | 1 | 3 | -4 | / | 30* | -8
S=C1NCCN1CC1CCN(CCCC2CCCC2)CC1 | / | / | / | / | / | -2
Cc1cc(NS(=O)(=O)c2ccc(NC(=O)COc3ccccc3Cl)cc2)no1 | 0 | -1 | -4 | -23 | 2 | -4
Cc1sc(-c2ccccn2)nc1OC(=O)c1ccc(Cl)c(Cl)c1 | 0 | -2 | -7 | 26 | 1 | -13
O=C(O)CSCCC(=O)Nc1ccc(F)cc1 | 1 | 4 | 9 | 19 | 28* | 2
COc1ccc(CCNC(=O)c2cc(C)oc2C)cc1 | 0 | -6 | -5 | 8 | 14* | -7
O=C1CCC([N+](=O)[O-])C(c2ccccc2C(F)(F)F)N1 (stereo not given) | -1 | 0 | -5 | 15 | -1 | -6
Cc1nc2ccc(NC(=O)N3CCCCC3)cc2nc1C | 0 | -23 | 3 | 7 | -3 | -1
Cc1cc(C(=O)OCC(=O)NCCC(C)C)c2ccccc2n1 | -1 | -1 | -9 | 11 | 2 | -1
NS(=O)(=O)c1cccc(NC(=O)COc2ncnc3c2cnn3-c2ccccc2)c1 | 0 | -3 | -7 | 18 | 131* | 3
Cc1nnc(SCC(=O)c2cc(C)n(-c3ccc4c(c3)OCO4)c2C)s1 | 0 | 8 | -2 | 24 | 27* | 5
COc1cc(/C=C/C(=O)N2CCCC2)cc(OC)c1OC | 1 | -4 | -8 | 19 | 9.1* | 2
O=C(Oc1ccc([N+](=O)[O-])cc1)c1cccnc1 | 0 | 32* | -1 | 39 | 7 | -9
COc1ccc(CN(C)C(=O)CCC(=O)N2CCN(S(=O)(=O)c3ccc(Cl)cc3)CC2)c(OC)c1 | / | / | -10 | / | / | -8
Nc1nc2cc(Cl)c(Br)cc2o1 | / | / | -8 | / | / | 0
CCCn1nc(NC(=O)c2ccncc2)c2cc3ccccc3nc21 | 0 | 7 | -9 | 20 | 2 | 0
CC1([N+](=O)[O-])COC(C=Cc2ccccc2)OC1 (stereo not given) | / | / | -3 | / | / | -8
COC(=O)C1C(OC)=CC(=O)C2CCCCC21 (stereo not given) | / | / | -2 | / | / | -4
CC1=Nc2cc(C(=O)NCc3ccco3)ccc2Sc2ccc(C)cc21 | 0 | -9 | 33 | -98* | 2 | -12
COc1ccc(C(CNC(=O)c2cccc(S(=O)(=O)N3CCOCC3)c2)N2CCCC2)cc1 (stereo not given) | 1 | 2 | 3 | / | 11* | -3
CCOC(=O)c1cc(C(C)(C)C)nc(SC)c1C#N | -1 | 8 | 1 | 24 | 30* | 2
O=C(CC1Sc2ncnn2C1=O)Nc1ccccc1 (stereo not given) | 2 | 9 | 3 | 18 | -6 | -7
O=c1c(-c2ccccc2)c(O)c2cccc3c2n1CCC3 | -1 | -10 | 9 | 13 | 20* | 6
SMILES | Bfl-1 A1 inh | HDAC3 inh | ATG4B inh | AI-2 QS modul | LANA-H2B inh | HKDC1 inh
Cc1ccc(CNC(=O)NCc2ccccc2)cc1 | 1 | 5 | 2 | -49 | 8 | -13
O=c1[nH]c(=S)[nH]cc1Oc1ccc(Br)cc1Br | / | / | 1 | / | / | 0
O=C(Nc1nc(-c2ccccc2)cs1)C1c2ccccc2Oc2ccccc21 | 0 | 2 | -22 | 30 | 46* | -1
Cc1cc(C(=O)COC(=O)c2ccc[nH]c2=O)c(C)n1-c1ccccc1F | 0 | -5 | 2 | 11 | 1 | -7
CN(C)/C(=N\S(=O)(=O)c1ccc(F)cc1)c1ccccc1 | 0 | 1 | -3 | 3 | -6 | -1
O=C(CN1C(=O)NC2(CCCCC2)C1=O)Nc1ccc(N2CCOCC2)cc1 | 0 | 5 | 2 | 17 | 2 | -4
CC(C)(C)OC(=O)C[C@H]1C/C=C\C[C@H](CC(=O)N[C@H](CO)Cc2ccccc2)C(=O)N[C@H](Cc2ccccc2)COC1=O | 0 | 3 | -7 | / | 83* | -3
CC1=NN=C(c2ccccc2)C(c2c[nH]c3ccccc23)N1O (stereo not given) | -1 | 2 | -8 | 4 | -5 | 3
O=c1c2ccccc2nc(/C=C/c2cccc([N+](=O)[O-])c2)n1CCO | 0 | 3 | -5 | 18 | 19* | -2
Cc1cc(C)c(S(=O)(=O)NC(CC(=O)O)c2cccc([N+](=O)[O-])c2)c(C)c1 (stereo not given) | 1 | -1 | 3 | 17 | 3 | -10
Cc1ccc(NNC(=O)C(O)(c2cccc(C(F)(F)F)c2)c2cccc(C(F)(F)F)c2)cc1 | 1 | 41* | 35 | -6 | 5 | 0
C/C(CC(=O)Nc1ccc(C)c(Cl)c1)=N\NC(=O)c1ccco1 | 0 | 1 | 14 | 6 | -7 | 11
Cc1ccc(NC(=O)CN2C(=O)NC3(CCc4ccccc43)C2=O)cc1Cl (stereo not given) | 1 | 7 | 9 | -90* | 5 | -3
COC(=O)Cc1ccc(NC(=S)NCc2cccc(OC)c2)cc1 | 0 | -5 | 21 | -2 | 0 | -3
Cc1c(O)c2ccccc2n(-c2ccccc2)c1=O | 0 | -11 | -1 | 0 | 3 | 4
O=C(N/C(=C/c1ccc([N+](=O)[O-])cc1)C(=O)N1CCOCC1)c1ccco1 | -1 | -17 | -6 | -7 | 14* | -3
COc1ccc(NC(=O)NCc2ccc(Cl)cc2)cc1 | 0 | -8 | 1 | -16 | 6 | -4
CC(=O)Nc1ccc(NC(=O)Cc2ccc(S(=O)(=O)N3CCCCC3)cc2)cc1 | / | / | 6 | / | / | 1
Cc1ccc(NS(=O)(=O)c2ccc(NC(=O)c3cccs3)cc2)c(C)c1 | 2 | -12 | -11 | 4 | 1 | -6
